# Published values collected from several papers.
# Compare with care: the assays were run in different laboratories.
# BDKRB1: B1 bradykinin receptor (BDKRB1, Homo sapiens, UniProt P46663)
# FAAH: Fatty-acid amide hydrolase 1 (FAAH, Homo sapiens, UniProt O00519)
Structure (SMILES),target,test,conditions,inhibition
C[C@H](C(=O)N[C@H]1COc2ccccc2[C@@H]1S(C)(=O)=O)c1ccc(F)cc1,BDKRB1,cell-free assay,10 µM,7%
CN(C(=O)Oc1nsnc1N1CCOCC1)C1CCCCCCC1,FAAH,"enzyme activity, inhibitor","10 µM, cell membranes",18%
COCc1c(-c2cc3cc(C)cc(OC)c3s2)c2c(N)ncnn2c1CN1CCNC(=O)C1,"Prostaglandin G/H synthase 1 (PTGS1, Homo sapiens, UniProt P23219)","enzyme activity, inhibitor",10 µM,-15%
O=C(Nc1cccnn1)N1CCN([C@@H]2CCOc3cc(C(F)(F)F)ccc32)CC1,"Gastrin/cholecystokinin type B receptor (CCKBR, Homo sapiens, UniProt P32239)",cell-free assay,20 µM,-15%
c1ccc(C(NCCNC(c2ccccc2)c2ccccc2)c2ccccc2)cc1,BDKRB1,cell-free assay,10 µM,-4%
COc1ccc(N(C)C(=O)Oc2nsnc2N2CCCCC2)cc1,FAAH,"enzyme activity, inhibitor","10 µM, cell membranes",17%
COc1ccc(S(=O)(=O)N(CC(=O)NO)CC(C)C)cc1,"Stromelysin-1 (MMP3, Homo sapiens, UniProt P08254)","enzyme activity, inhibitor",0.1 µM,80%
C#Cc1n[nH]c2c(-c3cn([C@@H](C)c4ccccn4)c(=O)[nH]c3=O)cc(F)cc12,"Receptor-type tyrosine-protein kinase FLT3 (FLT3, Homo sapiens, UniProt P36888)","enzyme activity, inhibitor",0.1 µM,6.2%
